Measured values taken from PMC9674229 (Proceedings of the National Academy of Sciences of the …, 2022).

Assays:
[1] = tested on: spinal cord transient firing neurons; settings: cited from earlier work
[2] = tested on: inhibitory DREADD hM4DGi in spinal Y1-INs; assay: chemogenetic inhibition of Y1-INs: mechanical withdrawal threshold; format: in vivo, mouse; settings: CNO 3 mg/kg i.p., n = 7 mice/group
How it was run: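 Adult Npy1rCre mice received intraspinal Cre-dependent AAV8-hSyn-DIO-hM4DGi (mCherry-tagged) into the left lumbar DH at L3–L4. CNO (3 mg/kg, i.p.) was given either before or after SNI. Calibrated von Frey filaments were applied to the lateral hindpaw to measure withdrawal thresholds. Statistics used two-way ANOVA with Holm-Sidak post hoc tests, and data are shown as means ± SEM.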

[3] = tested on: inhibitory DREADD hM4DGi in spinal Y1-INs; assay: chemogenetic inhibition of Y1-INs: cold; format: in vivo, mouse; settings: CNO 3 mg/kg i.p., n = 7 mice/group
How it was run: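 Npy1rCre mice were given intraspinal AAV8-hSyn-DIO-hM4DGi into the left lumbar (L3–L4) DH, which expresses Gi-DREADD in Y1-INs. CNO 3 mg/kg i.p. was dosed pre- or post-SNI. Cold sensitivity was scored as the withdrawal response to a 10 μL acetone droplet on the lateral hindpaw. Analysis used two-way ANOVA and Holm-Sidak post hoc tests; data are means ± SEM.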

[4] = tested on: inhibitory DREADD hM4DGi in spinal Y1-INs; assay: chemogenetic inhibition of Y1-INs: light touch-evoked pERK; format: in vivo, mouse; settings: CNO 3 mg/kg i.p., SNI mice, n = 7 mice/group
How it was run: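 Y1-INs in Npy1rCre mice were targeted by left lumbar (L3–L4) DH injection of AAV8-hSyn-DIO-hM4DGi. In SNI mice, CNO (3 mg/kg i.p.) was followed by light brushing of the lateral hindpaw. Ipsilateral lumbar DH sections were then immunostained for pERK and quantified in the superficial laminae. Groups were compared by unpaired two-tailed Student's t test; data are means ± SEM.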

[5] = tested on: inhibitory DREADD hM4DGi in spinal Y1-INs; assay: chemogenetic inhibition of Y1-INs: conditioned place preference; format: in vivo, mouse; settings: CNO 3 mg/kg i.p., SNI mice, n = 10 to 11 mice/group
How it was run: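 SNI Npy1rCre mice carried either intraspinal (left lumbar DH) Cre-dependent hM4DGi or control mCherry virus. After conditioning with CNO (3 mg/kg i.p.) paired to one chamber, time spent in the CNO-paired chamber was recorded. Groups were compared with an unpaired two-tailed Student's t test; data are means ± SEM.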

[6] = tested on: excitatory DREADD hM3DGq in spinal Y1-INs; assay: chemogenetic activation of Y1-INs: spontaneous nocifensive behavior; format: in vivo, mouse; settings: CNO 3 mg/kg i.p., n = 3 to 5 mice/group
How it was run: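 Cre-dependent AAV8-hSyn-DIO-hM3DGq-mCitrine or mCherry control virus was injected into the left lumbar dorsal horn of uninjured Npy1rCre mice. CNO (3 mg/kg, i.p.) or saline was given, then behaviour was videotaped. Scored: nocifensive acts (lifting, flapping, shaking, licking, guarding) and itch-like acts (biting, scratching), each directed to the ipsilateral or contralateral hind limb. Three-way RM ANOVA, Holm-Sidak post hoc.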

[7] = tested on: excitatory DREADD hM3DGq in spinal Y1-INs; assay: chemogenetic activation of Y1-INs: mechanical; format: in vivo, mouse; settings: CNO 3 mg/kg, uninjured mice, n = 8 mice/group
How it was run: (§1)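 Npy1rCre mice were given an intraspinal injection of Cre-dependent AAV8-hSyn-DIO-hM3DGq-mCitrine into the left lumbar dorsal horn; controls received mCherry virus. Mice were uninjured. CNO 3 mg/kg was given i.p. before testing. Assays: von Frey filaments to the lateral hindpaw (mechanical); a 10 μL acetone droplet to the lateral hindpaw, scoring withdrawal (cold); 52.5 C hotplate (heat). Holm-Sidak post hoc tests.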

[8] = tested on: excitatory DREADD hM3DGq in spinal Y1-INs; assay: chemogenetic activation of Y1-INs: cold; format: in vivo, mouse; settings: CNO 3 mg/kg, uninjured mice, n = 8 mice/group
How it was run: as §1

[9] = tested on: excitatory DREADD hM3DGq in spinal Y1-INs; assay: chemogenetic activation of Y1-INs: heat; format: in vivo, mouse; settings: CNO 3 mg/kg, uninjured mice, n = 8 mice/group
How it was run: as §1

[10] = tested on: excitatory DREADD hM3DGq in spinal Y1-INs; assay: chemogenetic activation of Y1-INs: conditioned place aversion; format: in vivo, mouse; settings: CNO 3 mg/kg i.p., uninjured mice, n = 10 to 11 mice/group
[11] = tested on: excitatory DREADD hM3DGq in spinal Y1-INs; assay: chemogenetic activation of Y1-INs: open field testing; format: in vivo, mouse; settings: CNO 3 mg/kg, 60 min, n = 6 mice/group
How it was run: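 Uninjured Npy1rCre mice carried left lumbar dorsal-horn Cre-dependent hM3DGq or mCherry virus. Immediately after CNO (3 mg/kg, i.p.), mice were placed in a novel open field for 60 min. […] Averaged activity shown as heat maps. Student's unpaired two-tailed t test.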

DREADD = settings: CNO 3 mg/kg; cited from earlier work
Y1 receptors = settings: intrathecal; rodent models of chronic pain; cited from earlier work
[12] = tested on: SNI mice (mechanical allodynia); assay: mechanical withdrawal threshold; format: in vivo, mouse; settings: intrathecal coadministration of BIBO 3304 10.0 µg with [Leu^31, Pro^34]-NPY 10.0 µg; n = 4 to 11 mice/group
[13] = tested on: SNI mice (cold allodynia); assay: cold withdrawal duration; format: in vivo, mouse; settings: intrathecal coadministration of BIBO 3304 10.0 µg with [Leu^31, Pro^34]-NPY 10.0 µg; n = 4 to 11 mice/group
[14] = tested on: light touch-evoked pERK in ipsilateral dorsal horn neurons; assay: light touch-evoked pERK immunoreactivity in dorsal horn, SNI, intrathecal agents; format: in vivo, mouse; settings: intrathecal coadministration of BIBO 3304 10.0 µg with [Leu^31, Pro^34]-NPY 10.0 µg; n = 4 to 6 mice/group

For `NCC1(CC(=O)O)CCCCC1` [gabapentin], the “frequency and amplitude of sEPSCs” value [1] is listed as “reducing both the frequency and amplitude of sEPSCs”.
With `C[N+]1([O-])CCN(C2=Nc3cc(Cl)ccc3Nc3ccccc32)CC1` [CNO, clozapine N-oxide] the SNI-induced mechanical hypersensitivity ([2]; post-SNI) was “abolished both mechanical and cold hypersensitivity”, the “mechanical withdrawal thresholds before SNI” value ([2]; pre-SNI) was “does not alter mechanical or cold withdrawal thresholds before SNI” and the SNI-induced cold hypersensitivity ([3]; post-SNI) was “abolished both mechanical and cold hypersensitivity”. For the same compound, the “cold withdrawal thresholds before SNI” value ([3]; pre-SNI) was “does not alter mechanical or cold withdrawal thresholds before SNI”, the “light touch-evoked pERK in the superficial DH” value [4] was “reduced light-touch evoked pERK in the superficial DH” and the “conditioned place preference (time in CNO-paired chamber)” value ([5]; control virus (mCherry)) was “but not control virus (mCherry) spent more time in the CNO-paired chamber”. For the same compound, the “conditioned place preference (time in CNO-paired chamber)” value ([5]; hM4DGi) was “spent more time in the CNO-paired chamber”, the spontaneous nocifensive behaviors ([6]; control (mCherry) virus) was “but not control (mCherry) virus” and the “itch-like (biting or scratching) behaviors” value ([6]; hM3DGq, uninjured mice) was “but not itch-like (biting or scratching) behaviors”. For the same compound, the “spontaneous nocifensive behaviors, contralateral hind limb” value ([6]; hM3DGq, uninjured mice) was “but not contralateral, hind limb”, the “mechanical (vF) hypersensitivity” value [7] was “hypersensitivity” and the “cold (acetone droplet withdrawal) hypersensitivity” value [8] was “hypersensitivity”. For the same compound, the “heat (52.5 C hotplate) hypersensitivity” value [9] was “hypersensitivity”, the conditioned place aversion [10] was “produced a robust CPA” and the “grooming-like behaviors (stereotypic episode activity count)” value [11] was “increased grooming-like (stereotypic episode activity count) behaviors”. The “movement in open field” value [11] was “continuous movement”, the “rest in open field” value [11] was “lack of rest” and the “time to alter DREADD-dependent neuronal activity” value (DREADD) was no more than 15 min.
For neuropeptide Y [NPY], the “behavioral and spinal molecular signs of hyperalgesia” value (Y1 receptors) is listed as “reduces the behavioral and spinal molecular signs of hyperalgesia”.
With `NC(=O)NCc1ccc(CNC(=O)[C@@H](CCCN=C(N)N)NC(=O)C(c2ccccc2)c2ccccc2)cc1` [BIBO 3304] the “effect on Y1 agonist-induced mechanical anti-allodynia” value [12] was “abolishes”, the “effect on Y1 agonist-induced cold anti-allodynia” value [13] was “abolishes” and the “effect on Y1 agonist-induced reduction of light touch-evoked pERK” value [14] was “this effect is abolished with coadministration of the Y1 antagonist”.
